ChEMBL document CHEMBL5370586 (J Nat Prod, 2023)
Activity calls are given as the source filed them. The calls are words filed in the database; no cut-off is given here.

Columns and labels:
DU-145 [1] = test: Antiproliferative activity against human DU-145 cells assessed as reduction in cell viability incubated for 72 hrs in presence of LPI by MTT assay; assay type: functional, cell-based
Summary of the method: (§1)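 DU145 or PC-3 cells pretreated 1 h with SR141716 (CB1 antagonist), SR144528 (CB2 antagonist), capsazepine (TRPV1 antagonist) or LPI (GPR55 agonist), then given CBD for 72 h. MTT read-out as % of vehicle. Compared with CBD alone by t-test; at least three independent experiments.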

PC-3 [2] = test: Antiproliferative activity against human PC-3 cells assessed as reduction in cell viability incubated for 72 hrs in presence of SR141716 by MTT assay; assay type: functional, cell-based; summary of the method: as §1
PC-3 [3] = test: Antiproliferative activity against human PC-3 cells assessed as reduction in cell viability incubated for 72 hrs in presence of SR144528 by MTT assay; assay type: functional, cell-based; summary of the method: as §1
PC-3 [4] = test: Antiproliferative activity against human PC-3 cells assessed as reduction in cell viability incubated for 72 hrs in presence of capsazepine by MTT assay; assay type: functional, cell-based; summary of the method: as §1
PC-3 [5] = test: Antiproliferative activity against human PC-3 cells assessed as reduction in cell viability incubated for 72 hrs in presence of LPI by MTT assay; assay type: functional, cell-based; summary of the method: as §1
DU-145 [6] = test: Induction of cell cycle arrest in human DU-145 cells assessed as arrest in G1/S phase by measuring reduction in CDK2 protein expression at IC50 concentration incubated for 48 hrs by Western blotting analysis; assay type: functional, cell-based
Summary of the method: (§2)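 DU145 or PC-3 cells seeded at 5 × 10^4 per well and given CBD for 48 h. Lysed in ice-cold RIPA with protease/phosphatase inhibitor; 40 μg protein per lane, SDS-PAGE, PVDF transfer, milk block. Primary antibodies overnight at 4 °C, then HRP secondary 1 h at room temperature, chemiluminescence. Densitometry normalised to loading control, then to vehicle; at least three experiments.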

DU-145 [7] = test: Induction of cell cycle arrest in human DU-145 cells assessed as arrest in G1/S phase by measuring reduction in CDK4 protein expression at IC50 concentration incubated for 48 hrs by Western blotting analysis; assay type: functional, cell-based; summary of the method: as §2
DU-145 [8] = test: Induction of cell cycle arrest in human DU-145 cells assessed as arrest in G1/S phase by measuring reduction in cyclin D3 protein expression at IC50 concentration incubated for 48 hrs by Western blotting analysis relative to control; assay type: functional; set-up: scale not given: the % may be the effect or the level left; summary of the method: as §2
PC-3 [9] = test: Induction of cell cycle arrest in human PC-3 cells assessed as arrest in G1/S phase by measuring reduction in CDK2 protein expression at IC50 concentration incubated for 48 hrs by Western blotting analysis; assay type: functional, cell-based; summary of the method: as §2
PC-3 [10] = test: Induction of cell cycle arrest in human PC-3 cells assessed as arrest in G1/S phase by measuring reduction in cyclin D3 protein expression at IC50 concentration incubated for 48 hrs by Western blotting analysis relative to control; assay type: functional, cell-based; summary of the method: as §2
DU-145 [11] = test: Induction of cell cycle arrest in human DU-145 cells assessed as arrest in G2/M phase by measuring reduction in CDK1 protein expression at IC50 concentration incubated for 48 hrs by Western blotting analysis; assay type: functional, cell-based; summary of the method: as §2
PC-3 [12] = test: Induction of cell cycle arrest in human PC-3 cells assessed as arrest in G2/M phase by measuring reduction in CDK1 protein expression at IC50 concentration incubated for 48 hrs by Western blotting analysis; assay type: functional, cell-based; summary of the method: as §2
DU-145 [13] = test: Induction of cell cycle arrest in human DU-145 cells assessed as arrest in G2/M phase by measuring reduction in CDK7 protein expression at IC50 concentration incubated for 48 hrs by Western blotting analysis; assay type: functional, cell-based; summary of the method: as §2
PC-3 [14] = test: Induction of cell cycle arrest in human PC-3 cells assessed as arrest in G2/M phase by measuring reduction in CDK7 protein expression at IC50 concentration incubated for 48 hrs by Western blotting analysis; assay type: functional, cell-based; summary of the method: as §2
[15] = target: T1, Serine/threonine-protein kinase AKT (Homo sapiens) (UniProt P31751+Q9Y243+P31749); test: Inhibition of AKT phosphorylation in human DU-145 cells at IC50 concentration incubated for 48 hrs by Western blot analysis relative to control; assay type: cell-based
Summary of the method: (§3)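 Cells seeded at 5 × 10^4 per well and treated 48 h with an IC50 dose of CBD in DU145 or PC-3. Lysed in ice-cold RIPA with protease/phosphatase inhibitor. 40 μg protein per lane on SDS-PAGE, then PVDF. Probed overnight at 4 °C for phospho-AKT and total AKT, HRP detection. Densitometry normalised to loading control, then to vehicle. Mean ± SD, ≥3 experiments, t-test.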

[16] = target: T1, Serine/threonine-protein kinase AKT (Homo sapiens); test: Inhibition of AKT phosphorylation in human PC-3 cells at IC50 concentration incubated for 48 hrs by Western blot analysis; assay type: cell-based; summary of the method: as §3
[17] = Cytotoxicity against human PWR-1E cells assessed as cell viability incubated for 72 hrs in serum deprivation condition by MTT assay; assay type: toxicity, cell-based
Summary of the method: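 Cells seeded at 1 × 10^3 (DU145, PC-3), 6 × 10^3 (LNCaP), 2 × 10^3 (PWR-1E) or 4.5 × 10^3 (RWPE-1) per well and left to adhere 24 h. CBD (0–100 μM) then given for 72 h in serum-free medium. MTT added for 3 h at 37 °C, formazan dissolved in DMSO, absorbance read at 570 nm. Viability is % of vehicle; IC50 by nonlinear regression; at least three independent experiments.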

PWR-1E [18] = test: Cytotoxicity against human PWR-1E cells assessed as reduction in cell confluency at 1 to 10 uM incubated for 72 hrs by Hoechst 33342 staining based high-content fluorescence microscopy; assay type: toxicity; conditions: dose 1-10 µM
Summary of the method: (§4)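 PWR-1E cells seeded at 2 × 10^3 per well and given CBD at 1, 2 or 10 μM without serum for 72 h. Stained with Hoechst 33342, YO-PRO-1 and PI, then imaged by high-content microscopy. Scored for confluency and for healthy, early and late apoptotic fractions; at least three independent experiments.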

PWR-1E [19] = test: Induction of cell death in human PWR-1E cells assessed as reduction in nucleus area at 1 to 10 uM incubated for 72 hrs by Hoechst 33342 staining based high-content fluorescence microscopy; assay type: toxicity; conditions: dose 1-10 µM
PWR-1E [20] = test: Induction of cell death in human PWR-1E cells assessed as reduction in nucleus circularity at 1 to 10 uM incubated for 72 hrs by Hoechst 33342 staining based high-content fluorescence microscopy; assay type: toxicity; conditions: dose 1-10 µM
PWR-1E [21] = test: Induction of apoptosis in human PWR-1E cells assessed as reduction in fraction of healthy cells at 1 to 10 uM incubated for 72 hrs by YO-PRO and propidium iodide staining based high content imaging fluorescence microscopic analysis; assay type: toxicity, cell-based; conditions: dose 1-10 µM; summary of the method: as §4
PWR-1E [22] = test: Induction of apoptosis in human PWR-1E cells assessed as early apoptotic cells at 1 to 10 uM incubated for 72 hrs […] and propidium iodide staining based high content imaging fluorescence microscopic analysis; assay type: toxicity, cell-based; conditions: dose 1-10 µM; summary of the method: as §4
PWR-1E [23] = test: Induction of apoptosis in human PWR-1E cells assessed as late apoptotic cells at 1 to 10 uM incubated for 72 hrs by YO-PRO and propidium iodide staining based high content imaging fluorescence microscopic analysis; assay type: toxicity, cell-based; conditions: dose 1-10 µM; summary of the method: as §4
DU-145 [24] = test: Inhibition of cell invasion in human DU-145 cells incubated for 48 hrs by crystal violet staining based microscopic analysis; assay type: functional
PC-3 [25] = test: Anti-invasive activity against human PC-3 cells assessed as reduction in MMP-1 protein secretion incubated for 48 hrs by ELISA analysis; assay type: functional, cell-based
PC-3 [26] = test: Anti-invasive activity against human PC-3 cells assessed as reduction in MMP-3 protein secretion incubated for 48 hrs by ELISA analysis; assay type: functional, cell-based
PC-3 [27] = test: Anti-invasive activity against human PC-3 cells assessed as reduction in MMP-9 protein secretion incubated for 48 hrs by ELISA analysis; assay type: functional, cell-based
PC-3 [28] = test: Anti-invasive activity against human PC-3 cells assessed as increase in E-cadherin protein expression incubated for 48 hrs by Western blotting analysis; assay type: functional

T1 sequence (P31749 whole entry, looked up): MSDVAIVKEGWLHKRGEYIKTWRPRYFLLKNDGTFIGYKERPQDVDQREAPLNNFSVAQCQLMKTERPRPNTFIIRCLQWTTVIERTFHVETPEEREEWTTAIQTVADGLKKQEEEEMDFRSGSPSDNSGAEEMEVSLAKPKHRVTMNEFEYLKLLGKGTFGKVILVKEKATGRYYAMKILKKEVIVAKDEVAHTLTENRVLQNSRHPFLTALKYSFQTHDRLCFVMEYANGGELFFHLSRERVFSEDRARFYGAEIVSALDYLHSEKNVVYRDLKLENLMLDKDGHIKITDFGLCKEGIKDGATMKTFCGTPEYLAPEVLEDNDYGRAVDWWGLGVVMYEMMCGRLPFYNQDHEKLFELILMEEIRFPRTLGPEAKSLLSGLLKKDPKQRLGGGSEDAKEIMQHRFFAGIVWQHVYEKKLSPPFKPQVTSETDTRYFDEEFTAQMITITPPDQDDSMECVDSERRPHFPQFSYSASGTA
T1 sequence (P31751 whole entry, looked up): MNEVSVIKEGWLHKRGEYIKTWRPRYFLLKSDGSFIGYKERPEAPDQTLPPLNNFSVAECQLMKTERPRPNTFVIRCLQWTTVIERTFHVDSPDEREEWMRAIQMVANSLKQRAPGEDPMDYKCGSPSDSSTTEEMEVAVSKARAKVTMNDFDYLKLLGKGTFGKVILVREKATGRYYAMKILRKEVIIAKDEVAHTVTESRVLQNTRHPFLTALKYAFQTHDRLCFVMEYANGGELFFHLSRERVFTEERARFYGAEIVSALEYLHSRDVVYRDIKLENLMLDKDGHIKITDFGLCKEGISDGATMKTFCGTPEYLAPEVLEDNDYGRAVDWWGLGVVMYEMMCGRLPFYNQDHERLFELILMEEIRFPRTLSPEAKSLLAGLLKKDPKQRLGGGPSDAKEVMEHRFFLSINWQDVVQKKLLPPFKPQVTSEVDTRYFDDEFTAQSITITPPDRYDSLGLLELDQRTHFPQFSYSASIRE
T1 sequence (Q9Y243 whole entry, looked up): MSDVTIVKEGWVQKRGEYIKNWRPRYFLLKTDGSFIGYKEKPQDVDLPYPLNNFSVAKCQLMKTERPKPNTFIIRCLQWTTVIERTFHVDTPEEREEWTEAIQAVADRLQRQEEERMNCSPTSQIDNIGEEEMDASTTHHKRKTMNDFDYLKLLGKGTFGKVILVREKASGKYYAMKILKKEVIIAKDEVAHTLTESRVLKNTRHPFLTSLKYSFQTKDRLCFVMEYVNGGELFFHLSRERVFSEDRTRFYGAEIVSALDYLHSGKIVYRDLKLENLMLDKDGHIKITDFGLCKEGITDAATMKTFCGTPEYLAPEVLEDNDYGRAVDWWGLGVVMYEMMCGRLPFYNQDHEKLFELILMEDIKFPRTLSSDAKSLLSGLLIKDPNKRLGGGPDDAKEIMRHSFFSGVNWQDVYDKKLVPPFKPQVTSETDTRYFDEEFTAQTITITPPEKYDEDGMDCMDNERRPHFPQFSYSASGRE

In the case of `C=C(C)[C@@H]1CCC(C)=C[C@H]1c1c(O)cc(CCCCC)cc1O` [CANNABIDIOL], the Activity (DU-145 [1]) is reported as “Active”, the Activity (PC-3 [2]) is reported as “Active” and the Activity (PC-3 [3]) is reported as “Active”. The Activity (PC-3 [4]) was “Active”, the Activity (PC-3 [5]) was “Active” and the Activity (DU-145 [6]) was “Active”. The Activity (DU-145 [7]) was “Active”, the Activity (DU-145 [8]) was roughly 20% and the Activity (PC-3 [9]) was “Active”. The Activity (PC-3 [10]) was “Active”, the Activity (DU-145 [11]) was “Active” and the Activity (PC-3 [12]) was “Active”. For the same molecule, the Activity (DU-145 [13]) was “inactive”, the Activity (PC-3 [14]) was “inactive” and the inhibition [15] was 40%. The inhibition [16] was “inactive”, the IC50 at 72 h [17] was 900 nM and the Activity (PWR-1E [18]) was “Toxic”. The Activity (PWR-1E [19]) was “Toxic”, the Activity (PWR-1E [20]) was “Toxic” and the Activity (PWR-1E [21]) was “Toxic”. For the same molecule, the Activity (PWR-1E [22]) was “Toxic”, the Activity (PWR-1E [23]) was “Toxic” and the inhibition (DU-145 [24]) was “Active”. For the same molecule, the Activity (PC-3 [25]) was “inactive”, the Activity (PC-3 [26]) was “inactive” and the Activity (PC-3 [27]) was “inactive”. For the same molecule, the Activity (PC-3 [28]) was greater than 2.
